Assay [1] concerns Cell membrane. Kind of assay: Membrano-lytic activity against Escherichia coli assessed as change in morphology at 4 times MIC after 1 hr by SEM analysis. It is filed as subcellular. Summed up: (§1)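 E. coli ATCC BAA-2452 from overnight culture, suspended at 10^7 CFU/mL in 10 mM PBS pH 7.4. […] Fixed in 4% glutaraldehyde in cacodylate buffer pH 7.4 for 3 h at 4 °C, ethanol-dehydrated, HMDS-dried, Au/Pd-coated, then imaged by FE-SEM.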

Assay [2] has as its system Pseudomonas aeruginosa. Kind of assay: Synergistic antibacterial activity against Pseudomonas aeruginosa ATCC […] assessed as fractional inhibitory concentration incubated for 24 hrs in presence of tobramycin by checkerboard assay. It is filed as functional.
The subject of assay [3] is Escherichia coli. Kind of assay: Bactericidal activity against Escherichia coli assessed as reduction in bacterial cells at 4 times MIC after 2 hrs by time kill assay. It is filed as functional. More on the design: scale not given: the % may be the effect or the level left. Summed up:
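Samples taken at time points from 0 to 24 h, serially diluted and plated on MH agar. CFU counted after 24 h at 37 °C. Untreated culture served as control. Two independent experiments in triplicate.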

Assay [4] has as its system Pseudomonas aeruginosa. Briefly: Synergistic antibacterial activity against Pseudomonas aeruginosa ATCC […] incubated for 24 hrs in presence of tobramycin by checkerboard assay. It is filed as functional.
In assay [5] the test system is Cell membrane. Briefly: Membrano-lytic activity against Escherichia coli assessed as membrane atrophy at 4 times MIC after 1 hr by SEM analysis. It is filed as subcellular. Summed up:
as §1

Assay [6] deals with Klebsiella pneumoniae. Kind of assay: Synergistic antibacterial activity against Klebsiella pneumoniae ATCC BAA-1705 fractional inhibitory concentration incubated for 24 hrs in presence of meropenem by checkerboard assay. The class given is functional. Summed up: (§2)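 Checkerboard assay in MH broth. Inoculum from an LB overnight culture set to 0.5 McFarland and diluted 1/150. […] Each agent was also titrated alone. Incubation 24 h at 37 °C. FIC = combination MIC/individual MIC; FICI = sum of the FICs. Triplicate.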

Assay [7] concerns Staphylococcus aureus. Briefly: Synergistic antibacterial activity against methicillin resistant Staphylococcus aureus ATCC BAA-1556 incubated for 24 hrs in presence of levofloxacin by checkerboard assay. It is filed as functional. Summed up:
(§3)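 Checkerboard assay. Inoculum from an LB overnight culture at 0.5 McFarland, diluted 1/150 in MH media. […] Incubated 37 °C for 24 h. FICI = MIC combination/MIC alone summed over both agents. Triplicate.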

Assay [8] concerns Staphylococcus aureus. Briefly: Induction of resistance development in methicillin resistant Staphylococcus aureus ATCC BAA-1556 assessed as increase in MIC by microtiter plate reader assay. It is filed as functional, organism-based. The gist of the method: (§4)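 Serial passage resistance assay with 2-fold microdilution MICs in 96-well plates. Each passage takes the well with the highest concentration still permitting growth, adjusts it to 0.5 McFarland, and dilutes it to a final 5 × 10^5 CFU/mL for the next passage. Eighteen passages; MIC recorded at each. Triplicate.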

Assay [9] has as its system Klebsiella pneumoniae. Briefly: Antibacterial activity against multidrug resistant Klebsiella pneumoniae 1188718 after 24 hrs by microbroth dilution method. The class given is functional.
In assay [10] the test system is Staphylococcus aureus. Briefly: Synergistic antibacterial activity against methicillin resistant Staphylococcus aureus ATCC BAA-1556 assessed as fractional inhibitory concentration index incubated for 24 hrs in presence of tobramycin by checkerboard assay. The class given is functional. The gist of the method:
as §3

Assay [11] concerns Staphylococcus aureus. Briefly: Induction of resistance development in Staphylococcus aureus ATCC 29213 assessed as increase in MIC by microtiter plate reader assay. It is filed as functional, organism-based. The gist of the method:
as §4

Assay [12] has as its system Pseudomonas aeruginosa. Briefly: Synergistic antibacterial activity against Pseudomonas aeruginosa ATCC […] assessed as fractional inhibitory concentration index incubated for 24 hrs in presence of tobramycin by checkerboard assay. It is filed as functional.
A short description of assay [13]: Membrano-lytic effect in mammalian membrane mimic DOPC/cholesterol (10:1) large unilamellar vesicles assessed as calcein leakage measured at 5 to 50 microg/ml measured after 100 mins by multimode microplate reader assay. Particulars: dose 5-50 µg/ml. It is filed as cell membranes. Summed up:
(§5)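 Calcein (70 mM) loaded into extruded 100 nm LUVs: DOPC:DOPG 7:3 (w/w) as the bacterial mimic, DOPC/cholesterol 10:1 (w/w) as the mammalian mimic. Free dye removed by gel filtration. Liposomes at 40 μM final lipid in PBS mixed 1:1 with peptide (5–50 μg/mL). Fluorescence (ex 490/em 520 nm) read every 10 min for 100 min; Triton X-100 defines 100% release. Triplicate.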

Assay [14] has as its system Staphylococcus aureus. Kind of assay: Synergistic antibacterial activity against methicillin resistant Staphylococcus aureus ATCC BAA-1556 fractional inhibitory concentration incubated for 24 hrs in presence of levofloxacin by checkerboard assay. The class given is functional. The gist of the method: as §3
For assay [15], the system named is Klebsiella pneumoniae. Briefly: Antibacterial activity against carbapenem resistant Klebsiella pneumoniae ATCC BAA 1705 after 24 hrs by microbroth dilution method. The class given is functional. (In general: Broth dilution looks for growth in wells or tubes with falling amounts of substance.)
A short description of assay [16]: Membrano-lytic effect in bacterial inner membrane mimic DOPC/DOPG (7:3) large unilamellar vesicles assessed as calcein leakage at 50 ug/ml measured after 90 mins by multimode microplate reader assay. The class given is cell membranes. Particulars: dose 50.0 µg/ml. Summed up:
as §5

The subject of assay [17] is Cell membrane. Kind of assay: Membrano-lytic activity against methicillin resistant Staphylococcus aureus assessed as loss of membrane fluidity at 4 times MIC after 1 hr by SEM analysis. The class given is subcellular.
Assay [18] deals with Cell membrane. Kind of assay: Membrano-lytic activity against Escherichia coli assessed as loss of membrane fluidity at 4 times MIC after 1 hr by SEM analysis. The class given is subcellular. The gist of the method:
as §1

Assay [19] can be described thus: Membrano-lytic effect in bacterial inner membrane mimic DOPC/DOPG (7:3) large unilamellar vesicles assessed as calcein leakage measured upto 100 mins by multimode microplate reader assay. The class given is cell membranes. Particulars: dose 5-50 µg/ml. The gist of the method: as §5
The test system of assay [20] is Staphylococcus aureus. Briefly: Bactericidal activity against methicillin resistant Staphylococcus aureus assessed as reduction in bacterial cells by time kill assay. It is filed as functional, organism-based. The following applies: TDE = time-dependent effect. Summed up:
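Time-kill in Müller–Hinton media. […] Aliquots taken at 0–24 h, serially diluted and plated on MH agar. CFU counted after 24 h at 37 °C. Two independent experiments in triplicate.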

Assay [21] can be described thus: Therapeutic index, ratio of cytotoxicity against human HEKa to MIC for methicillin resistant Staphylococcus aureus.
For assay [22], the system named is Cell membrane. Kind of assay: Membrano-lytic activity against methicillin resistant Staphylococcus aureus assessed as change in morphology at 4 times MIC after 1 hr by SEM analysis. The class given is subcellular.
The test system of assay [23] is Pseudomonas aeruginosa. Briefly: Synergistic antibacterial activity against Pseudomonas aeruginosa ATCC […] fractional inhibitory concentration incubated for 24 hrs in presence of polymyxin B by checkerboard assay. The class given is functional.
The test system of assay [24] is Staphylococcus aureus. Briefly: Synergistic antibacterial activity against methicillin resistant Staphylococcus aureus ATCC BAA-1556 fractional inhibitory concentration index incubated for 24 hrs in presence of levofloxacin by checkerboard assay. The class given is functional. The gist of the method:
as §3

Assay [25] has as its system Escherichia coli. Briefly: Induction of resistance development in Escherichia coli ATCC BAA-2452 assessed as increase in MIC by microtiter plate reader assay. The class given is functional, organism-based. The gist of the method:
as §4

Assay [26] has as its system Klebsiella pneumoniae. Kind of assay: Synergistic antibacterial activity against Klebsiella pneumoniae ATCC BAA-1705 fractional inhibitory concentration index incubated for 24 hrs in presence of meropenem by checkerboard assay. The class given is functional. Summed up:
as §2

Assay [27] has as its system Staphylococcus aureus. Kind of assay: Bactericidal activity against methicillin resistant Staphylococcus aureus assessed as reduction in bacterial cells at MIC after […] by time kill assay. It is filed as functional. Also on record: scale not given: the % may be the effect or the level left.
The subject of assay [28] is Escherichia coli. Kind of assay: Synergistic antibacterial activity against Escherichia coli ATCC 25922 fractional inhibitory concentration incubated for 24 hrs in presence of metronidazole by checkerboard assay. The class given is functional. The gist of the method:
as §2

The subject of assay [29] is Escherichia coli. Briefly: Synergistic antibacterial activity against Escherichia coli ATCC 25922 fractional inhibitory concentration index incubated for 24 hrs in presence of metronidazole by checkerboard assay. It is filed as functional. The gist of the method:
as §2

Assay [30] relates to Escherichia coli. Briefly: Synergistic antibacterial activity against Escherichia coli ATCC 25922 fractional inhibitory concentration incubated for 24 hrs in presence of meropenem by checkerboard assay. It is filed as functional. Summed up: as §3
Assay [31] relates to Escherichia coli. Kind of assay: Synergistic antibacterial activity against Escherichia coli ATCC 25922 fractional inhibitory concentration index incubated for 24 hrs in presence of meropenem by checkerboard assay. The class given is functional. The gist of the method:
as §3

Results on two compounds are retold here after ChEMBL document CHEMBL5236607, “Membrane-Active Cyclic Amphiphilic Peptides: Broad-Spectrum Antibacterial Activity Alone and in Combination with Antibiotics” (J Med Chem, 2022).

Structures are written as SMILES. The source made the active and inactive calls. Peptide text beside a SMILES is read from it. Bounds are passed on as bounds.

For orientation: MIC means the smallest concentration in the dilution series that meets the test's criterion for growth inhibition.

Regarding `N=C(N)NCCC[C@@H]1NC(=O)[C@H](CCCNC(=N)N)NC(=O)[C@H](CCCNC(=N)N)NC(=O)[C@H](Cc2c[nH]c3ccccc23)NC(=O)[C@H](Cc2c[nH]c3ccccc23)NC(=O)[C@H](Cc2c[nH]c3ccccc23)NC(=O)[C@H](Cc2c[nH]c3ccccc23)NC(=O)[C@H](CCCNC(=N)N)NC(=O)[C@H](CCCNC(=N)N)NC1=O`, the result in the assay on Cell membrane [1], in the assay with Cell membrane [5], in the assay on Cell membrane [17], in the assay on Cell membrane [18] and with Cell membrane [22] was Active. In addition, the FIC was determined as 0.25 in the assay with Pseudomonas aeruginosa [2], 0.25 in the assay on Klebsiella pneumoniae [6], 0.25 with Staphylococcus aureus [14] and 0.125 in the assay on Pseudomonas aeruginosa [23]. In addition, the Activity is 100% in the assay on Escherichia coli [3]; 13% in assay [13]; 100% in assay [16]; “Dose-Dependent Effect” in [19]; “Tde” in the assay on Staphylococcus aureus [20]; 100% in the assay on Staphylococcus aureus [27]. For the same compound, the MIC was 0.125 µg/mL in the assay on Pseudomonas aeruginosa [4], 1 µg/mL in the assay with Staphylococcus aureus [7], greater than 64 µg/mL in the assay with Klebsiella pneumoniae [9] and greater than 64 µg/mL in the assay on Klebsiella pneumoniae [15]. In addition, the outcome with Staphylococcus aureus [8], in the assay with Staphylococcus aureus [11] and in the assay with Escherichia coli [25] was inactive. Besides, the “fractional inhibitory concentration index (FICI)” value with Staphylococcus aureus [10], with Pseudomonas aeruginosa [12], in the assay on Staphylococcus aureus [24] and in the assay with Klebsiella pneumoniae [26] was 0.5 in each case. In addition, in [21], the TI is 63.

As to `N=C(N)NCCC[C@@H]1NC(=O)[C@H](CCCNC(=N)N)NC(=O)[C@H](CCCNC(=N)N)NC(=O)[C@H](CCCNC(=N)N)NC(=O)[C@H](Cc2c[nH]c3ccccc23)NC(=O)[C@H](Cc2c[nH]c3ccccc23)NC(=O)[C@H](Cc2c[nH]c3ccccc23)NC(=O)[C@H](Cc2c[nH]c3ccccc23)NC(=O)[C@H](CCCNC(=N)N)NC(=O)[C@H](CCCNC(=N)N)NC1=O` (cyclo(RRRRRRWWWW)), the FIC in the assay on Escherichia coli [28] and in the assay with Escherichia coli [30] was 0.125 throughout. For the same compound, the “fractional inhibitory concentration index (FICI)” value stood at 0.625 in the assay with Escherichia coli [29] and 0.375 with Escherichia coli [31].
